For orientation: EC50 means the concentration that produces a half-maximal response. A lower EC50 goes with an effect from little substance. Broadly, the CC50 is the concentration at which the toxic effect on the cells reaches its halfway point. Higher therefore signals lower toxicity to the cells. A word on the IC50: it is the concentration that gives 50% inhibition.

Data on ten compounds can be found in ChEMBL document CHEMBL1132112, “Novel modifications in the alkenyldiarylmethane (ADAM) series of non-nucleoside reverse transcriptase inhibitors” (J Med Chem, 1999).

Data set [1] deals with CEM-SS. Put plainly: 50% inhibitory concentration for cytopathicity of HIV-1 RF in CEM-SS cells. It counts as functional, cell-based. Particulars: Homo sapiens; call rule not given here. In short, it runs like this:
(§1)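 CEM-SS cells infected with HIV-1 RF; drug-induced protection from viral cytopathic effect read by XTT, as percent of uninfected drug-free control. EC50 is the concentration giving 50% protection. Triplicate wells on each plate, two sister plates; the plate EC50s (each a triplicate average) were averaged. XTT results were confirmed by supernatant RT and p24 levels. NA means no inhibition up to the concentration cytotoxic to uninfected cells.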
On the technique in general: Protection from cytopathic effect is a common read-out in antiviral testing.

The subject of data set [2] is CCRF-CEM. In words: Concentration inhibiting 50% of mock-infected CEM cells. It counts as functional. As to conditions: Homo sapiens. In a few lines: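 Uninfected (mock-infected) CEM-SS cultures exposed to drug. Viability by XTT, expressed as percent of drug-free control. CC50 is the concentration causing 50% cell death. Triplicates on each plate, two sister plates averaged.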

Data set [3] can be described thus: Therapeutic index was determined for the compound as CC50/EC50. Particulars: read-out: TI. In a few lines: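 Ratio of CC50 (XTT viability, uninfected CEM-SS) to EC50 (XTT protection from HIV-1 RF cytopathicity in CEM-SS). Both values come from triplicates on each plate, two sister plates averaged. NA means no antiviral inhibition up to the cytotoxic concentration.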

Data set [4] has as its system CEM-SS. Put plainly: 50% inhibitory concentration for cytopathicity of HIV-1 RF in CEM-SS cells; NA=Not active. It counts as functional, cell-based, Homo sapiens. In short, it runs like this:
as §1

Data set [5] deals with T1, Human immunodeficiency virus type 1 reverse transcriptase (Human immunodeficiency virus 1, UniProt Q72547). Put plainly: Inhibition of HIV-1 Reverse transcriptase using poly-(rc)-oligo(dg) as the template primer. In a few lines: (§2)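 Purified p66/51 HIV-1 reverse transcriptase. Inhibition read as incorporation of [32P]-TTP into poly(rA)·oligo(dT) or of [32P]GTP into poly(rC)·oligo(dG) homopolymer template-primer.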

Data set [6] deals with T1, Human immunodeficiency virus type 1 reverse transcriptase. Put plainly: Inhibition of HIV-1 Reverse transcriptase using poly-(ra)-oligo(dt) as the template primer. Particulars: read-out: IC50. In short, it runs like this:
as §2

Data set [7] concerns CEM-SS. Put plainly: 50% inhibitory concentration for cytopathicity of HIV-1 RF in CEM-SS cells; NA=Not active (EC50 uM). Format: functional, cell-based, Homo sapiens. In short, it runs like this:
as §1

The test system of data set [8] is CEM-SS. In words: Fold resistance of HIV-1 RT containing the specified mutation V106A in CEM-SS cells. It counts as functional, Homo sapiens.
The subject of data set [9] is CEM-SS. Put plainly: Fold resistance of HIV-1 RT containing the specified mutation 4X AZT in CEM-SS cells; S=Enhanced sensitivity. Format: functional, cell-based. Particulars: Homo sapiens.
In data set [10] the test system is CEM-SS. In words: Fold resistance of HIV-1 RT containing the specified mutation A98G in CEM-SS cells. Format: functional, Homo sapiens.
Data set [11] deals with CEM-SS. Put plainly: Fold resistance of HIV-1 RT containing the specified mutation K101E in CEM-SS cells. Format: functional, Homo sapiens.
Data set [12] concerns CEM-SS. In words: Fold resistance of HIV-1 RT containing the specified mutation K103N in CEM-SS cells; NC=No significant change in sensitivity. It counts as functional, cell-based. As to conditions: Homo sapiens.
The test system of data set [13] is CEM-SS. In words: Fold resistance of HIV-1 RT containing the specified mutation V179D in CEM-SS cells. Format: functional, Homo sapiens.
Data set [14] concerns CEM-SS. Put plainly: Fold resistance of HIV-1 RT containing the specified mutation Y181C in CEM-SS cells. It counts as functional, Homo sapiens.
Data set [15] relates to CEM-SS. In words: Fold resistance of HIV-1 RT containing the specified mutation Y188C in CEM-SS cells. Format: functional, Homo sapiens.
The test system of data set [16] is CEM-SS. In words: Fold resistance of the specific mutation in RT to the compound; S=Enhanced sensitivity. Format: functional, cell-based. As to conditions: Homo sapiens.

For `COC(=O)CCCC=C(c1cc(F)c(OC)c(C(=O)OC)c1)c1cc(F)c(OC)c(C(=O)OC)c1`, in [1], the EC50 was 1.9 µM. The compound further displayed a CC50 in data set [2] of 68.3 µM. In data set [3], the selectivity ratio was determined as 35.9.
As to `CCC(=O)CCCC=C(c1cc(Cl)c(OC)c(C=O)c1)c1cc(Cl)c(OC)c(C=O)c1`, the EC50 entry in data set [4] is “Not Active”. Moreover, the CC50 in data set [2] is 1.13 µM.
`COC(=O)c1cc(C(=CCCCCBr)c2cc(Cl)c(OC)c(C(=O)OC)c2)cc(Cl)c1OC` gave an EC50 in data set [1] of 2.8 µM. This compound also returned a CC50 in data set [2] of 98.7 µM. For the same compound, the figures for the IC50 in data set [5] and in [6] were 11 µM and 1.9 µM, respectively.
For `COC(=O)CCCCC(c1cc(Cl)c(OC)c(C(=O)OC)c1)c1cc(Cl)c(OC)c(C(=O)OC)c1`, the EC50 entry in data set [7] is “Not Active”. The compound also registered a CC50 in [2] of 21.3 µM. In [5], this compound registered an IC50 of 100 µM.
Turning to `COC(=O)c1cc(C(=CCCc2ccccc2)c2cc(Br)c(OC)c(C(=O)OC)c2)cc(Br)c1OC`, the EC50 entry in [7] was “Not Active”. The same compound came in with a CC50 in data set [2] of 31.5 µM.
For `COC(=O)c1cc(C(=CCCCC=O)c2cc(Cl)c(OC)c(C(=O)OC)c2)cc(Cl)c1OC`, the EC50 result in [7] is on record as “Not Active”. The compound also gave a CC50 in data set [2] of 9.6 µM. For the same compound, the IC50 in data set [5] turned out to be 4.9 µM; in [6], 4.2 µM.
`CCCCCC=C(c1cc(F)c(OC)c(C(=O)OC)c1)c1cc(F)c(OC)c(C(=O)OC)c1`: the EC50 entry in [7] is on record as “Not Active”. For the same compound, the midpoint of cytotoxicity in data set [2], the CC50, lay at 13.4 µM. In addition, in data set [5], the midpoint of inhibition, the IC50, lay at 10 µM.
Regarding `COC(=O)c1cc(C(=CCCCCN=[N+]=[N-])c2cc(Cl)c(OC)c(C(=O)OC)c2)cc(Cl)c1OC`, the EC50 in [1] was 7.1 µM. The compound further registered a CC50 in data set [2] of 176 µM. The figures for the IC50 in [5] and in data set [6] were 1.3 µM and 0.8 µM, respectively.
Regarding `CCCCCC=C(c1cc(Br)c(OC)c(C(=O)OC)c1)c1cc(Br)c(OC)c(C(=O)OC)c1`, the Fold resistance was above 8 in data set [8]; “Enhanced sensitivity” in data set [9]; 2 in data set [10]; above 8 in data set [11]; “No significant changed” in data set [12]; above 8 in data set [13]. The values for the Fold resistance in [14], in data set [15] and in data set [16] were above 8, above 8 and “Enhanced sensitivity”, respectively.
Compound `CCC(=O)CCCC=C(c1cc(Cl)c(OC)c(C(=O)OC)c1)c1cc(Cl)c(OC)c(C(=O)OC)c1` showed an EC50 in data set [1] of 2.8 µM. For the same compound, in [2], the CC50 is 24.6 µM. The compound further showed an IC50 in data set [5] of 1 µM. In [3], the selectivity ratio amounted to 8.8.
